KCNQ1 block – inhibitors of human KCNQ1 channel, primary screen, cell-based, thallium flux, high-throughput | Potassium voltage-gated channel subfamily KQT member 1 (Homo sapiens), P51787 | CHO-K1 KCNQ1, FluxOR thallium flux fluorescence; hits give high values | B-score at 10 µM | 1.3% of 310,000 active | AID 2642, 2010;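 active means compounds whose thallium flux B-score, printed positive for inhibition, exceeds three library SD while starting fluorescence stays within three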;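 further: channel opened by potassium depolarization with thallium stimulus after 20 min compound exposure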
KCNK9 inh – KCNK9 potassium channel inhibitors, primary screen, HEK293 cells, thallium flux; Potassium channel subfamily K member 9 (Homo sapiens), Q9NPC2; FluxOR thallium flux fluorescence; hits give low values; B-score at 10 µM; 1.2% of 310,000 active; AID 488922, 2010;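 active means ratio B-score over 3 SD below the library mean, with starting fluorescence within 5 SD of its mean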;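 further: negative B-score means less thallium flux so channel inhibition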
Target sequence (Q9NPC2 whole entry, looked up): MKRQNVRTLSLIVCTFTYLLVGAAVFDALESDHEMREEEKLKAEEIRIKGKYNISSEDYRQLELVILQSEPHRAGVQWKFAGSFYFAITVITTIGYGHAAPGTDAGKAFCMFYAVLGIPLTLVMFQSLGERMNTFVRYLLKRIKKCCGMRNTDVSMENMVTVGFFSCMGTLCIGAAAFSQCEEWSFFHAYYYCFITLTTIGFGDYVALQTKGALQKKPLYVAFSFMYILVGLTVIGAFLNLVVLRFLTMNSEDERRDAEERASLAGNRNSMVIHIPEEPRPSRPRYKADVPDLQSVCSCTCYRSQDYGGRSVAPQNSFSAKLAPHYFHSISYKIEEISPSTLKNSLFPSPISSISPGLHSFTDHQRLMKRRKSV
hERG rescue – hERG rescue from dofetilide block, primary screen, cell-based, CHO-hERG, FluxOR thallium flux, dofetilide IC70; Voltage-gated inwardly rectifying potassium channel KCNH2 (Homo sapiens), Q12809; dofetilide IC70 present; activation (rescue from dofetilide block), less the hit threshold, % at 10 µM; 0.51% of 310,000 active;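 active means activation above the mean of controls blocked by dofetilide plus 5 SD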;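 further: thallium influx through hERG after potassium depolarization seen as dye fluorescence rise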
KCNK3 inh – human KCNK3 channel inhibitors, primary screen, CHO cells, FluxOR thallium flux, B-score. Potassium channel subfamily K member 3 (Homo sapiens), O14649. FluxOR fluorescence; hits give low values. B-score at 10 µM. 0.84% of 340,000 active. AID 602410, 2012;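 active means B-score under library mean minus 4 SD, starting fluorescence ratio at most library mean plus 5 SD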;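 further: more negative B-score means stronger inhibition of thallium flux through KCNK3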
Kir21 block – inhibitors of mouse Kir2.1 inward-rectifier potassium channel; B-score at 10 µM; HEK293-Kir2.1, FluxOR thallium flux fluorescence; hits give low values; 0.85% of 310,000 active;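 active means fluorescence ratio B-score at or below minus 3 SD of library scores, with starting-brightness B-score within 2 SD, cut at about -4.2 in these data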;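 further: channel flux triggered by added potassium and thallium sulfate stimulus; B-score of peak minus minimum fluorescence over baseline after thallium stimulus; more negative B-score means stronger Kir2.1 block with less thallium influx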
KCNQ1 pot – potentiators or activators of KCNQ1 channel, primary screen, cell-based, thallium flux, high-throughput; CHO-K1 KCNQ1, thallium flux FluxOR fluorescence; hits give high values; B-score at 10 µM; 0.35% of 310,000 active;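 active means fluorescence ratio B-score, a plate-corrected score, at least three library SD, with initial intensity B-score within 5 SD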
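Material: CHO-K1 cells stably expressing KCNQ1. Medium: assay buffer for compound exposure, DMSO matched across wells. Reagent: K+/Tl+ depolarizing stimulus. Compound dosing: single-concentration screen. Times: 37 °C overnight plating, 90-min dark dye load, 20-min compound pretreatment. Technique: FluxOR Tl+ flux fluorescence.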
Of the large screens only hits and unclear results are named; the others gave an inactive call. Sampled rows, rich in hits. Any-hit rate of the full collection: about 3.8%.

Cc1cccc(NC(=O)CSCC(=O)Nc2cc(Cl)ccc2N2CCN(C)CC2)c1	Kir21 block -4.6
O=C1C(Cl)=C(Nc2ccc3cn[nH]c3c2)C(=O)c2ccccc21	KCNQ1 block 9
CCOC(=O)c1cc(C)sc1NC(=O)CN1CCN(C(=O)c2ccco2)CC1	KCNQ1 pot 9
COc1cc(CNCc2cccs2)ccc1OCc1ccccc1	none
Cc1ccc(C(=O)CC(=O)c2ccccc2C)c(O)c1	none
O=C(Nc1cc([N+](=O)[O-])ccc1N1CCOCC1)c1ccco1	hERG rescue 14
O=C(Nc1nc(-c2ccccc2)cs1)c1ccc(N2CCOCC2)c([N+](=O)[O-])c1	KCNQ1 block 7
CC(C)(C)OC(=O)CC1(C#N)c2ccccc2C(Br)=CN1C(=O)c1ccccc1 (stereo not given)	KCNK9 inh -7.4
CC12CCC(=O)N1C(C(=O)Nc1ccc(Br)cc1Cl)CS2 (stereo not given)	none
O=C(Nc1nc(-c2ccccn2)cs1)c1ccc(Cl)s1	none
O=C1CSC(c2ccccc2)N1CCc1ccccc1 (stereo not given)	Kir21 block -4.25
N/C(=N\OC(=O)CC(c1ccccc1)c1ccccc1)c1cccnc1	hERG rescue 4.6
CCCOc1ccc(-c2c(C(=O)N/N=C/c3cccs3)nnn2-c2nonc2N)cc1	none
Cc1ccc(/C=N/Nc2cc(C)nc(NCc3ccccc3)n2)cc1	none
CCCN(Cc1nnc(-c2ccccc2Cl)o1)C(=O)c1oc2ccccc2c1C	KCNQ1 block 6
COc1cccc(C2=NOC(C(=O)Nc3c(C)n(C)n(-c4ccccc4)c3=O)C2)c1 (stereo not given)	none
CCS(=O)(=O)c1ncc(Cl)c(C(=O)Nc2ccc(S(=O)(=O)N(C)c3ccccc3)cc2)n1	none
CN(Cc1ccccc1N1CCCC1)C(=O)c1cc2ccccc2o1	KCNK3 inh -11 (no result: KCNQ1 block, KCNK9 inh, hERG rescue, Kir21 block, KCNQ1 pot)
COc1ccccc1CNC(=O)C/C(C)=N/NC(=O)COc1ccc(C)cc1Br	none
COc1cccc(CNC(=O)c2ccc(CS(=O)(=O)Cc3ccccc3C)o2)c1	none
COc1ccc(-c2nnc(-c3ccc(C)cc3)o2)cc1	none
Cc1ccc(S(=O)(=O)Nc2ccccc2CNc2ccccn2)cc1	none
COc1ccc(C(=O)NC(=S)NNC(=O)c2cccc(C)c2)cc1	KCNQ1 pot 62
O=C(CSc1ncnc2scc(-c3ccc(Cl)cc3)c12)NCc1ccc2c(c1)OCO2	KCNK3 inh -9.9
Cc1ccccc1C(=O)Nc1cccc(NC(=O)c2ccc(F)cc2)c1	none
Cc1cc(C)cc(NC(=O)CN2C(=O)COc3ccc(S(=O)(=O)N4CCCC4)cc32)c1	none
COc1ccccc1N(C)S(=O)(=O)c1ccc(C(=O)Nc2ccc(C)cc2C)cc1	none (no result: KCNQ1 block, KCNK9 inh, hERG rescue, Kir21 block, KCNQ1 pot)
N#CC1=C(N)C(C#N)(C#N)C(c2cccnc2)C2CCCC=C12 (stereo not given)	none (no result: KCNK3 inh)
CC(Oc1ccccc1F)C(=O)NNC(=O)CCNC(=O)c1ccccc1Cl (stereo not given)	none
CCc1nn2cc(C(=O)c3cc(Cl)ccc3O)cnc2c1-c1ccc(F)cc1	KCNQ1 block 8
O=S(=O)(Nc1cccc2ccccc12)c1ccccc1	none
OCc1ccccc1SSc1ccccc1CO	none
CCn1cc(C(=O)NC2CCCc3c2cnn3-c2cccc(C)c2C)cn1 (stereo not given)	KCNQ1 block 8
O=C(O)Cn1c(=O)c(F)cn(C2CCCO2)c1=O (stereo not given)	none
Fc1ccc([C@@H]2CCNC[C@H]2COc2ccc3c(c2)OCO3)cc1	Kir21 block -6.5
COc1ccc(/C=C/CN2CCCC(CCC(=O)NCc3ccc(F)c(F)c3)C2)cc1 (stereo not given)	Kir21 block -4.9

Screening results: PubChem BioAssay, Johns Hopkins Ion Channel Center
